We go through nine compounds from ChEMBL document CHEMBL1137361, “WB4101-related compounds: new, subtype-selective alpha1-adrenoreceptor antagonists (or inverse agonists?)” (J Med Chem, 2006).

Structures are written as SMILES.

Test [1] has as its target T1, Alpha-1A adrenergic receptor (Rattus norvegicus, UniProt P43140).
T1 sequence (P43140 whole entry): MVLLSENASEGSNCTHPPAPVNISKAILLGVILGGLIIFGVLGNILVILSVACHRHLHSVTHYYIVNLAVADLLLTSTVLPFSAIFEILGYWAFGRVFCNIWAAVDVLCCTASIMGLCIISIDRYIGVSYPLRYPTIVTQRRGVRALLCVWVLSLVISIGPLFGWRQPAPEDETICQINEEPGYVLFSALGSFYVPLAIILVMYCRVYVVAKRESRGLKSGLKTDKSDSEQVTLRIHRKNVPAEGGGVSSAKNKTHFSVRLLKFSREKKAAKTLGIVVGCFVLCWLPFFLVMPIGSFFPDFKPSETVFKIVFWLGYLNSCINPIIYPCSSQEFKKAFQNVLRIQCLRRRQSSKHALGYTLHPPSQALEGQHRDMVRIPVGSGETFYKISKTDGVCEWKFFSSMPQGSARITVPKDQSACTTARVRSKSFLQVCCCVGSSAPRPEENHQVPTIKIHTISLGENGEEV
The test can be described thus: Activity at adrenergic alpha 1A receptor assessed as antagonism of noradrenaline-induced contraction of Sprague-Dawley rat vas deferens. The conditions noted are these: read-out: pA2 (converted). Type of test: functional, tissue-based. Put shortly: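 Rat vas deferens, prostatic portion. Contraction was induced with (-)-noradrenaline, and blocking activity was measured as antagonism of that contraction.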

The target of test [2] is Alpha adrenergic receptor (1a and 1d) (Homo sapiens) (UniProt P35348+P25100). As to the kind of experiment: Selectivity for human adrenergic alpha 1A receptor over human adrenergic alpha 1D receptor.
The target in test [3] is T2, 5-hydroxytryptamine receptor 1A (Rattus norvegicus, UniProt P19327).
T2 sequence (P19327 whole entry): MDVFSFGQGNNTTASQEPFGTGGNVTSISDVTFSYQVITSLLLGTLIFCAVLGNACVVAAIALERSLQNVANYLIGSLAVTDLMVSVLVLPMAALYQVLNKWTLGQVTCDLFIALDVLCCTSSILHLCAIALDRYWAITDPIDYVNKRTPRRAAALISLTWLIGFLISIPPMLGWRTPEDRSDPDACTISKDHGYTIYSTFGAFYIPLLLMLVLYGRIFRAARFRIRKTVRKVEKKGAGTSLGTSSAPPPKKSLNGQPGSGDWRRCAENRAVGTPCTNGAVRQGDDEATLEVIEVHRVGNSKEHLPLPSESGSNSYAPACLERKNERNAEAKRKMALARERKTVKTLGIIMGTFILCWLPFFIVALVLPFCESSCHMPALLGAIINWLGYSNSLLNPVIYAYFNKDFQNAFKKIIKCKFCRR
As to the kind of experiment: Displacement of [3H]8-OH-DPAT from 5-HT1A receptor in rat hippocampus. In kind it is tissue-based. A digest of the protocol:
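Radioligand binding with [3H]-8-OH-DPAT in membrane preparations from rat hippocampus. Affinity is expressed as pKi.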
(Loss of bound radioactivity is the signal in a displacement assay; it reports binding, not function.)

The target in test [4] is T3, Alpha-1D adrenergic receptor (Rattus norvegicus, UniProt P23944).
T3 sequence (P23944 whole entry): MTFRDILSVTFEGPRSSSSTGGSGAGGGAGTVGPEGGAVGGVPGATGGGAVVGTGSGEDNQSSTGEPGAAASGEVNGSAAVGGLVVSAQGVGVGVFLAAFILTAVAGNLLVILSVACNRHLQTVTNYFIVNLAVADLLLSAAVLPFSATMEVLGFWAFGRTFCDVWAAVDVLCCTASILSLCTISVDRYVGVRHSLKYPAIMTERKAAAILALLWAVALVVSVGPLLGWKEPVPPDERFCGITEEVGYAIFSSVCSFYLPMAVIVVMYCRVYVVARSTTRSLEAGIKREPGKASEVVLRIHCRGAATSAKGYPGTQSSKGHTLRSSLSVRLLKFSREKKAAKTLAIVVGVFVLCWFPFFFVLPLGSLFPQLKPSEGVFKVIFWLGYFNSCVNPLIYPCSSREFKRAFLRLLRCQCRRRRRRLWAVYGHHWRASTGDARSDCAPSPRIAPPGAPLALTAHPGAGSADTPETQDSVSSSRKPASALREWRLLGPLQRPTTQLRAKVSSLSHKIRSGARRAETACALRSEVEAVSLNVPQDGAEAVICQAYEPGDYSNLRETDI
The test can be described thus: Activity at adrenergic alpha 1D receptor assessed as antagonism on noradrenaline-induced contraction of Sprague-Dawley rat thoracic aorta. Type of test: functional, tissue-based. As to conditions: read-out: pA2 (converted). A digest of the protocol: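 Rat thoracic aorta contracted with (-)-noradrenaline. Blocking activity was measured as antagonism of the contraction.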

The target in test [5] is Alpha adrenergic receptor 1A and 1D (Rattus norvegicus) (UniProt P23944+P43140). The test can be described thus: Selectivity for Sprague-Dawley rat adrenergic alpha 1D receptor over adrenergic alpha 1A receptor. In kind it is functional.
Test [6] addresses T4, Alpha-1B adrenergic receptor (Rattus norvegicus, UniProt P15823).
T4 sequence (P15823 whole entry): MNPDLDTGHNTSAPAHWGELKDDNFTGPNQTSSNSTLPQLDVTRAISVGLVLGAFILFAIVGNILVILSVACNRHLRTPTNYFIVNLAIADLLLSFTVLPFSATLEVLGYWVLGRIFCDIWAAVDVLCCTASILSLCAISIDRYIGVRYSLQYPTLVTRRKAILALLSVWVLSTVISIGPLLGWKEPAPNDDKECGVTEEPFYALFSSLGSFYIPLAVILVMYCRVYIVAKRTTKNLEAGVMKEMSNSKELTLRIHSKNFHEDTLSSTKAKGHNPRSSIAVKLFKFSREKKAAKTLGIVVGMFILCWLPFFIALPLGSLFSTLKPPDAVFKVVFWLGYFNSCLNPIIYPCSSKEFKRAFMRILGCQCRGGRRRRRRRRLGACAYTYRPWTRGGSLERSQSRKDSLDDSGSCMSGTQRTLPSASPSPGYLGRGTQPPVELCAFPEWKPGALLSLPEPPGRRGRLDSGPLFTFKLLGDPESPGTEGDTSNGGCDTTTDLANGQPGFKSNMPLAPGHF
As to the kind of experiment: Activity at adrenergic alpha 1B receptor assessed as antagonsim of phenylephrine-induced contraction of Sprague-Dawley rat spleen. Type of test: functional, tissue-based. The conditions noted are these: read-out: pA2 (converted). A digest of the protocol: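 Rat spleen contracted with (-)-phenylephrine. Blocking activity was measured as antagonism of the contraction.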

The nature of test [7]: Selectivity for 5HT1A receptor in rat hippocampus over human adrenergic alpha 1A receptor. In kind it is tissue-based.
For test [8], the target named is Alpha adrenergic receptor 1A and 1B (Rattus norvegicus) (UniProt P15823+P43140). As to the kind of experiment: Selectivity for Sprague-Dawley rat adrenergic alpha 1B receptor over adrenergic alpha 1A receptor. In kind it is functional.

Sequence of Alpha adrenergic receptor (1a and 1d) (Homo sapiens) (P25100 whole entry, looked up): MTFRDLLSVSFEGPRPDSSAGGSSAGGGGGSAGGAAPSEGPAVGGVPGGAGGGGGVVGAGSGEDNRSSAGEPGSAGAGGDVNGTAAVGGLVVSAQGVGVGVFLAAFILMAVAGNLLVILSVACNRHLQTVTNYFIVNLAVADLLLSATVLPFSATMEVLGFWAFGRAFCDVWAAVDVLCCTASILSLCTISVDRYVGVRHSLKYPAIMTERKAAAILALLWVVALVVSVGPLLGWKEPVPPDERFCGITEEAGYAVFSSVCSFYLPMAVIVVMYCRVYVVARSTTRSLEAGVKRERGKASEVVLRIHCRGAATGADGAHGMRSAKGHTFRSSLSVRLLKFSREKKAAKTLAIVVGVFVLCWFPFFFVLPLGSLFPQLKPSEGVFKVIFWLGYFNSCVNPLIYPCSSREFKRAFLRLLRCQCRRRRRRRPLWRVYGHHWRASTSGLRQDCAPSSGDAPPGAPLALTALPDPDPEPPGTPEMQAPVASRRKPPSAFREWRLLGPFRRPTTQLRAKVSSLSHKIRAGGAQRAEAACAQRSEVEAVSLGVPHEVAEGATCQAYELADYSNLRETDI
Sequence of Alpha adrenergic receptor (1a and 1d) (Homo sapiens) (P35348 whole entry, looked up): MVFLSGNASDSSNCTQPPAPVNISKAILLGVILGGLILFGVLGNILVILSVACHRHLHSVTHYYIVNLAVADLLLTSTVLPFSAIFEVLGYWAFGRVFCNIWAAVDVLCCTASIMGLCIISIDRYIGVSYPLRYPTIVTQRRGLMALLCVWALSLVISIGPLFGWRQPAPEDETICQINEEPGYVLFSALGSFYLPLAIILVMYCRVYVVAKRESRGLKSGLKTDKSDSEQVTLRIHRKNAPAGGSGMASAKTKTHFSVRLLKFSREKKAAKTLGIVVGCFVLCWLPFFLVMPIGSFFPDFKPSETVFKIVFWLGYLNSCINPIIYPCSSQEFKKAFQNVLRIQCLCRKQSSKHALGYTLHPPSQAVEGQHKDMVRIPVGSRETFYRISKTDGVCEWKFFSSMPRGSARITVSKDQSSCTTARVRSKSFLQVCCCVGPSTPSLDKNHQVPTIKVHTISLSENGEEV

For the compound `COc1ccc2ccccc2c1OCCNC[C@H]1COc2cc3c(cc2O1)CCCC3`, the Kb in test [1] is 10.5 nM; in test [4], 2570 nM; in test [6] it was more than 10000 nM. Besides, the Selectivity ratio in test [2] was 2.2; in test [5] it was 245; in test [7] it was 25.7; in test [8], more than 955. This compound showed a Ki in test [3] of 1700 nM.

`COc1ccc(-c2ccccc2)cc1OCCNC[C@H]1COc2ccccc2O1`: the Kb was more than 10000 nM in test [1], 61.7 nM in test [4] and 135 nM in test [6]. For the same compound, the Selectivity ratio in test [2] was 2.7; in test [5], less than 0.006; in test [7], 9.3; in test [8], less than 0.01. In test [3], this compound showed a Ki of 52.5 nM.

For `COc1ccc2c(c1OCCNC[C@H]1COc3ccccc3O1)CCCC2`, the Kb was 91.2 nM in test [1], 4.07 nM in test [4] and 4.47 nM in test [6]. Moreover, the Selectivity ratio in test [2] was determined as 5.1; in test [5] it was 0.04; in test [7] it was 3; in test [8], 0.05. This compound also had an inhibition constant (Ki) in test [3] of 8.51 nM.

As to `COc1cc(-c2ccccc2)ccc1OCCNC[C@H]1COc2ccccc2O1`, the Kb in test [1] was 759 nM; in test [4] it was 107 nM; in test [6] it was 132 nM. Also, the Selectivity ratio in test [2] is 2.5; in test [5] it was 0.14; in test [7], 0.9; in test [8], 0.17. This compound showed a Ki in test [3] of 74.1 nM.

For the compound `COc1ccc2ccccc2c1OCCNC[C@H]1COc2ccccc2O1`, the values for the Kb in test [1], in test [4] and in test [6] were 1.1 nM, 0.0209 nM and 0.204 nM, respectively. In addition, the Selectivity ratio in test [2] was determined as 4.2; in test [5], 0.02; in test [7], 7.1; in test [8] it was 0.2. In addition, the affinity in test [3], expressed as Ki, was 11.2 nM.

With `COc1cccc(OC)c1OCCNC[C@H]1COc2cc3ccccc3cc2O1`, the Kb in test [1] is 3470 nM; in test [4] it was 182 nM; in test [6], 2450 nM. The Selectivity ratio is 12.3 in test [2], 0.05 in test [5], 10.2 in test [7] and 0.7 in test [8]. This compound gave a Ki in test [3] of 347 nM.

Take `COc1ccc2ccccc2c1OCCNC[C@@H]1COc2ccccc2O1`: the values for the Kb in test [1], in test [4] and in test [6] were 58.9 nM, 10 nM and 14.8 nM, respectively. The Selectivity ratio in test [2] amounted to 4.9; in test [5], 0.17; in test [7] it was 14.8; in test [8], 0.25. In test [3], this compound gave an inhibitory constant (Ki) of 67.6 nM.

Turning to `COc1cccc(-c2ccccc2)c1OCCNC[C@H]1COc2ccccc2O1`, the Kb is 6.17 nM in test [1], 1.02 nM in test [4] and 7.59 nM in test [6]. The Selectivity ratio is 2.8 in test [2], 0.2 in test [5], 5.8 in test [7] and 1.2 in test [8]. The compound further gave an inhibition constant (Ki) in test [3] of 6.92 nM.

As to `COc1cccc(OC)c1OCCNC[C@H]1COc2cc3c(cc2O1)CCCC3`, the Kb was more than 10000 nM in test [1], 4370 nM in test [4] and 2630 nM in test [6]. For the same compound, the Selectivity ratio in test [2] was 13.5; in test [5], less than 0.4; in test [7], 14.5; in test [8], less than 0.3. In test [3], this compound gave an inhibition constant (Ki) of 363 nM.

The term Ki denotes a dissociation constant, usually derived from enzyme kinetics or from competition with a known ligand.
